Legend:
MGC-803 = assay: Antiproliferative activity against human MGC-803 cells assessed as reduction in cell viability incubated for 48 hrs by MTT assay; type: functional, cell-based; details: MGC-803, 48 h
Method in brief: (§1)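 MTT assay. Compound added 24 h after seeding and left for 48 h. MTT was then added for 4 h at 37 °C, formazan dissolved in DMSO and absorbance read at 490 nm. IC50 calculated from three independent experiments.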

HCT-116 = assay: Antiproliferative activity against human HCT-116 cells assessed as reduction in cell viability incubated for 48 hrs by MTT assay; type: functional, cell-based; details: HCT-116, 48 h
Method in brief: as §1, with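 “assay. 5,000 cells per well in RPMI-1640 with 10% FBS and penicillin/streptomycin at 37 °C, 5% CO2.” for “assay.”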

PC-3 = assay: Antiproliferative activity against human PC-3 cells assessed as reduction in cell viability incubated for 48 hrs by MTT assay; type: functional, cell-based; details: PC-3, 48 h
Method in brief: as §1, with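 “assay. 5,000 cells per well in RPMI-1640 with 10% FBS and penicillin/streptomycin at 37 °C, 5% CO2.” for “assay.”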

[1] = Inhibition of tubulin (unknown origin); set-up: species or system Homo sapiens
[2] = system: MGC-803/PTX (Homo sapiens); assay: Cytotoxicity against human MGC-803/PTX cells assessed as reduction in cell viability at 15 nM incubated for 48 hrs by MTT assay relative to control

Row | SMILES | IC50 (MGC-803) [µM] | IC50 (HCT-116) [µM] | IC50 (PC-3) [µM] | IC50 [1] [µM] | inhibition at 0.015 µM [2] [%]
1 | COc1cc(N(Cc2ccc(C)cc2)C(=O)CSc2nc3ccccc3s2)cc(OC)c1OC | 54.2 | > 80 | > 80 | – | –
2 | COc1ccc(CN(C(=O)CSc2nc3ccccc3s2)c2cc(OC)c(OC)c(OC)c2)cc1C(F)(F)F | 25.2 | > 80 | > 80 | – | –
3 | COc1ccc(/C=C\c2cc(OC)c(OC)c(OC)c2)cc1OP(=O)(O)O [FOSBRETABULIN] | 0.02 | 0.042 | 0.033 | – | –
4 | COc1cc2c(c(OC)c1OC)-c1ccc(OC)c(=O)cc1[C@@H](NC(C)=O)CC2 [COLCHICINE] | 0.107 | 0.129 | 0.338 | – | –
5 | COc1ccc(CN(C(=O)CSc2nc3ccccc3s2)c2cc(OC)c(OC)c(OC)c2)cc1F | 0.416 | 1.83 | 20.1 | – | –
6 | COc1ccc(CN(C(=O)CSc2nc3ccccc3s2)c2cc(OC)c(OC)c(OC)c2)cc1 | 0.163 | 0.426 | 8.46 | – | –
7 | COc1ccc(CN(C(=O)CSc2nc3ccccc3s2)c2cc(OC)c(OC)c(OC)c2)cc1N | 0.084 | 0.491 | 7.51 | – | –
8 | COc1cc(N(Cc2ccc(F)cc2)C(=O)CSc2nc3ccccc3s2)cc(OC)c1OC | > 80 | 59.8 | 50.8 | – | –
9 | COc1cc(N(Cc2ccccc2)C(=O)CSc2nc3ccccc3s2)cc(OC)c1OC | 44.3 | 54.5 | 54.1 | – | –
10 | COc1cc(N(Cc2ccc(Cl)cc2)C(=O)CSc2nc3ccccc3s2)cc(OC)c1OC | > 80 | 60.3 | > 80 | – | –
11 | COc1ccc(CN(C(=O)CSc2nc3ccccc3s2)c2cc(OC)c(OC)c(OC)c2)cc1Br | 0.852 | 4.55 | 16 | – | –
12 | COc1cc(N2C(=O)[C@H](c3cccs3)[C@H]2c2cccc(N=[N+]=[N-])c2)cc(OC)c1OC | – | – | – | 2.26 | –
13 | COc1ccc2nc(SCC(=O)N(Cc3ccc(OC)c(O)c3)c3cc(OC)c(OC)c(OC)c3)sc2c1 | 0.071 | 0.352 | 4.11 | – | –
14 | COc1ccc(CN(C(=O)CSc2nc3ccccc3s2)c2cc(OC)c(OC)c(OC)c2)cc1C | 6.36 | 17.1 | 34.3 | – | –
15 | COc1ccc(CN(C(=O)CSc2nc3ccccc3s2)c2cc(OC)c(OC)c(OC)c2)cc1N=[N+]=[N-] | 0.187 | 2.86 | 14.4 | – | –
16 | COc1cc(N(Cc2ccc(Br)cc2)C(=O)CSc2nc3ccccc3s2)cc(OC)c1OC | 48.1 | 63.8 | > 80 | – | –
17 | COc1ccc(CN(C(=O)CSc2nc3c(C)cccc3s2)c2cc(OC)c(OC)c(OC)c2)cc1O | 0.493 | 0.852 | 12.3 | – | –
18 | CC(=O)O[C@H]1C(=O)[C@@]2(C)[C@H]([C@H](OC(=O)c3ccccc3)[C@]3(O)C[C@H](OC(=O)[C@H](O)[C@@H](NC(=O)c4ccccc4)c4ccccc4)C(C)=C1C3(C)C)[C@]1(OC(C)=O)CO[C@@H]1C[C@@H]2O [PACLITAXEL] | – | – | – | – | < 15
19 | COc1cc(CN(C(=O)CSc2nc3ccccc3s2)c2cc(OC)c(OC)c(OC)c2)cc(OC)c1OC | 45.7 | 65.3 | > 80 | – | –
20 | COc1ccc(CN(C(=O)CSc2nc3ccccc3s2)c2cc(OC)c(OC)c(OC)c2)cc1[N+](=O)[O-] | 0.682 | 1.28 | 26.5 | – | –
21 | COc1ccc(CN(C(=O)CSc2nc3ccccc3s2)c2cc(OC)c(OC)c(OC)c2)cc1OC | 34.1 | 33.9 | > 80 | – | –
22 | COc1ccc(CN(C(=O)CSc2nc3cc(Br)ccc3s2)c2cc(OC)c(OC)c(OC)c2)cc1O | 0.372 | 3.38 | 8.21 | – | –
23 | COc1ccc(CN(C(=O)CSc2nc3cc(Cl)ccc3s2)c2cc(OC)c(OC)c(OC)c2)cc1O | 0.085 | 0.429 | 11.2 | – | –

— ChEMBL document CHEMBL4765386, “Discovery of tertiary amide derivatives incorporating benzothiazole moiety as anti-gastric cancer agents in vitro via inhibiting tubulin polymerization and activating the Hippo signaling pathway” (Eur J Med Chem, 2020)
